Laboratory results taken from ChEMBL document CHEMBL4052630, “Design, synthesis and evaluation of scutellarein-O-acetamidoalkylbenzylamines as potential multifunctional agents for the treatment of Alzheimer's disease” (Eur J Med Chem, 2017).

Tests used:
[1] = Solubility of the compound in water; type: physicochemical; settings: buffer
PC-12 [2] = assay: Neuroprotective activity against H2O2 induced cell injury in rat PC12 cells assessed as increase in cell viability preincubated for 24 hrs followed by incubation with H2O2 for 2 hrs measured after 24 hrs by MTT assay; type: functional, cell-based
Outline: (§1)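 PC12 cells in phenol-red-free DMEM with 10% FCS, plated at 10^5 cells/well. Cells preincubated 24 h with compound (1.0 or 10.0 µM; dissolved in 2% DMSO, diluted in PBS), then exposed to H2O2 100 µM for 2 h. Medium replaced; viability assessed 24 h later by MTT (4 h, 37 °C), lysis in DMF/SDS, A590.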

[3] = Solubility of the compound in DMEM in presence of 10% FBS; type: physicochemical
[4] = Cytotoxicity against human SH-SY5Y cells assessed as cell viability at 100 uM after 24 hrs by MTT assay relative to control; type: cell-based; settings: read-out: Activity
Outline: (§2)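 SH-SY5Y cells grown in DMEM with 10% FBS at 37 °C, 5% CO2, seeded 4 × 10^4 cells/well and incubated 24 h. Compounds given at 1, 10 and 100 µM (1% DMSO final) for 24 h. MTT (5 mg/ml) added for 4 h, cells lysed overnight in DMF/SDS, absorbance read at 590 nm against control. Three independent experiments.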

Rattus norvegicus = species: Rattus norvegicus; assay: Selectivity index, ratio of IC50 for rat serum BuChE to IC50 for rat cortex homogenate AChE
Outline: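 Modified Ellman assay. AChE from 5% rat cortex homogenate, pre-incubated 5 min with iso-OMPA (4.0 mmol/L). BuChE from 25% rat serum. Enzyme incubated with compound (<1% DMSO) and acetyl- or butyrylthiocholine iodide (1 mmol/L) in phosphate buffer pH 7.4 for 15 min at 37 °C. DTNB added, read at 405 nm. IC50 from 3 independent experiments. Index = BuChE IC50/AChE IC50.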

Acetylcholinesterase [5] = target: Acetylcholinesterase (Homo sapiens, UniProt P22303); assay: Inhibition of human erythrocyte AChE using acetylthiocholine iodide as substrate after 15 mins by Ellman's method
Chain of Acetylcholinesterase (Homo sapiens, UniProt P22303) (P22303 whole entry): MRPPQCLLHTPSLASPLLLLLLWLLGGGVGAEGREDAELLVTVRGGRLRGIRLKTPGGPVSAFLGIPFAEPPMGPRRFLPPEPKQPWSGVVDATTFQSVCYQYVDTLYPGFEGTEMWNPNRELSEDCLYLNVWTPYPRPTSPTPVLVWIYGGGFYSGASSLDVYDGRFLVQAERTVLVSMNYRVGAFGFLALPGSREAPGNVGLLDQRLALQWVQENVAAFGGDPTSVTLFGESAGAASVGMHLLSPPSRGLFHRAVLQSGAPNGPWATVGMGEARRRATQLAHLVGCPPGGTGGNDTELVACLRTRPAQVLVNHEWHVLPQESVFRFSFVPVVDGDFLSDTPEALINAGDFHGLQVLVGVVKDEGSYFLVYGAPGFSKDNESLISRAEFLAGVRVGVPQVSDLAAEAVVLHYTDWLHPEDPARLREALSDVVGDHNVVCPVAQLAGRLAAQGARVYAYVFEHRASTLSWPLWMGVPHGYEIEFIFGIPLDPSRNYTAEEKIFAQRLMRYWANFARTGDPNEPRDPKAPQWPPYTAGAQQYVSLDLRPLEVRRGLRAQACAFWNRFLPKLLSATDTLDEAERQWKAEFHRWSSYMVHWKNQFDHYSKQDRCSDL

PC-12 [6] = assay: Neuroprotective activity against H2O2-induced cell injury in rat PC12 cells assessed as cell viability at 10 uM preincubated for 24 hrs followed by incubation with H2O2 for 2 hrs measured after 24 hrs by MTT assay (reference value: 43.9%); type: functional; settings: read-out: Activity; outline: as §1
[7] = Inhibition of rat serum BuChE using butyrylthiocholine iodide as substrate after 15 mins by Ellman's method; type: ADME
[8] = target: Amyloid-beta precursor protein (Homo sapiens) (UniProt P05067); assay: Inhibition of amyloid beta (1 to 42) (unknown origin) self aggregation at 25 uM after 24 hrs by ThT-based fluorometric method relative to control
Chain of Amyloid-beta precursor protein (Homo sapiens) (P05067 whole entry): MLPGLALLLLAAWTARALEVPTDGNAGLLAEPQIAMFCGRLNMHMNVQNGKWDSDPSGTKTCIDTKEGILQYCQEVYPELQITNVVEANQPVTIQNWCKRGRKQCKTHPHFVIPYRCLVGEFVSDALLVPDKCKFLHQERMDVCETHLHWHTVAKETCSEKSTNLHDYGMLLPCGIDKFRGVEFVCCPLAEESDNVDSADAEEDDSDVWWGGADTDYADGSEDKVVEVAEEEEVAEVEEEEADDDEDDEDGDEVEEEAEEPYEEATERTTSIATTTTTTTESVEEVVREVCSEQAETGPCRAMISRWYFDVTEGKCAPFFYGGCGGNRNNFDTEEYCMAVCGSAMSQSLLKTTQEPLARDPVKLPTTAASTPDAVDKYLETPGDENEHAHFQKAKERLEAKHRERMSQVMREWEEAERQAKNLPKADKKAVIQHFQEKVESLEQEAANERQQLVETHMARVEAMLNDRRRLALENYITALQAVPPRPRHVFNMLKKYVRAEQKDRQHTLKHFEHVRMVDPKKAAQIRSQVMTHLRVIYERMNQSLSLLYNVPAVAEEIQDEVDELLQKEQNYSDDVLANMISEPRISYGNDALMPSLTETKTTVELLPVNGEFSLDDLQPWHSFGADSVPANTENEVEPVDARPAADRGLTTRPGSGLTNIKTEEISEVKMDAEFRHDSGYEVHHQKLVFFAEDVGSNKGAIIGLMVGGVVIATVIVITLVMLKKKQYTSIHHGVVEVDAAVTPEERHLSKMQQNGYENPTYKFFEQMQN
Outline: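 Aβ1-42 (25 µM final) incubated at 37 °C for 24 h ± compound in 50 mM phosphate buffer pH 7.4, with DMSO stocks diluted in buffer. Then 5 µM thioflavin T in 50 mM glycine-NaOH pH 8.5 was added and read at ex 446/em 490 nm. Run in triplicate. % inhibition = (1−IFi/IFc)×100 after background subtraction.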

PC-12 [9] = assay: Neuroprotective activity against H2O2 induced cell injury in rat PC12 cells assessed as cell viability at 1 uM preincubated for 24 hrs followed by incubation with H2O2 for 2 hrs measured after 24 hrs by MTT assay (reference value: 43.9%); type: functional; settings: read-out: Activity; outline: as §1
Acetylcholinesterase [10] = target: Acetylcholinesterase (Electrophorus electricus, UniProt O42275); assay: Inhibition of electric eel AChE using acetylthiocholine iodide as substrate after 15 mins by Ellman's method
Chain of Acetylcholinesterase (Electrophorus electricus, UniProt O42275) (O42275 whole entry): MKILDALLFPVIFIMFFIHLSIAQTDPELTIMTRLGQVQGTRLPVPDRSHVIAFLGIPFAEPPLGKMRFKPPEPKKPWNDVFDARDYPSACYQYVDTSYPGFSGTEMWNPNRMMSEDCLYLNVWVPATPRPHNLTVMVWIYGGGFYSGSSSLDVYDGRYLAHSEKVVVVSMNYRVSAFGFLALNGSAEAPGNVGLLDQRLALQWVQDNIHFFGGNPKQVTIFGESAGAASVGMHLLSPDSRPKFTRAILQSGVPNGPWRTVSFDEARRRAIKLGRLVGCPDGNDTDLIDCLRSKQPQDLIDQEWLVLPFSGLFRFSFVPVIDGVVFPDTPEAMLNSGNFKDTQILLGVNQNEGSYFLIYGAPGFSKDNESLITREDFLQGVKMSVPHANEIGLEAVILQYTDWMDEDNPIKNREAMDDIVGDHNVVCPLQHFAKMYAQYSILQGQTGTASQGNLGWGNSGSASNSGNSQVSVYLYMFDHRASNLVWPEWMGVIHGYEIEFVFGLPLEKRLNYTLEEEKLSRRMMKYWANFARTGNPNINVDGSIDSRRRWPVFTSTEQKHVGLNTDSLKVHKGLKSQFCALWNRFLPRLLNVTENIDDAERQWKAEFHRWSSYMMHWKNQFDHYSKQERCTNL

SH-SY5Y = assay: Cytotoxicity against human SH-SY5Y cells assessed as reduction in cell viability up to 10 uM after 24 hrs by MTT assay; type: cell-based; outline: as §2
Acetylcholinesterase [11] = target: T1, Acetylcholinesterase (Rattus norvegicus, UniProt P37136); assay: Inhibition of rat cortex homogenate AChE using acetylthiocholine iodide as substrate after 15 mins in presence of BuChE inhibitor iso-OMPA by Ellman's method
T1 sequence (P37136 whole entry): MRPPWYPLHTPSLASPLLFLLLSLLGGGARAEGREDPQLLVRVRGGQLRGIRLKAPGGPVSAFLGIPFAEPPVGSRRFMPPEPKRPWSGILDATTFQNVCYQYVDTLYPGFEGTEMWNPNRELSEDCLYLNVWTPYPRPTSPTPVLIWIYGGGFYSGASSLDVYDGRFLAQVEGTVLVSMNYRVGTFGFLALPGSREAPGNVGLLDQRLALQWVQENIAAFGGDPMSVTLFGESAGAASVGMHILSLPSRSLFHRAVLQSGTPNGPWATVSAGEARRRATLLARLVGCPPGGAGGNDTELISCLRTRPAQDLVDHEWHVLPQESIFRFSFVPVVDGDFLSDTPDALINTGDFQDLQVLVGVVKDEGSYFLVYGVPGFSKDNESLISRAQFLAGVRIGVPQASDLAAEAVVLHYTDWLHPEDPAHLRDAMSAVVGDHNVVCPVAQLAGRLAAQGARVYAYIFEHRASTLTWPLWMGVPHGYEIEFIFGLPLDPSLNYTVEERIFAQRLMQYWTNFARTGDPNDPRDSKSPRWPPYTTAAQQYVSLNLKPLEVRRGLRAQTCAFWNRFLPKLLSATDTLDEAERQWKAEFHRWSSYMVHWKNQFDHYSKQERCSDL

[12] = Antioxidant activity assessed as trolox equivalents of AAPH radical scavenging activity at 1 to 10 uM preincubated for 15 mins followed by AAPH addition measured every 60 sec for 90 mins by ORAC-FL assay; type: functional
Outline: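 ORAC-FL in 75 mM phosphate buffer pH 7.4. Compound at 1–10 µM with fluorescein (150 nM final), pre-incubated 15 min at 37 °C, then AAPH added (12 mM final). Fluorescence read every minute for 90 min, ex 485/em 535 nm. Curves normalised to the FL+AAPH blank. Trolox standard 1–8 µM. Duplicates, ≥3 independent assays. Results given as µM Trolox equivalent per µM compound.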

With `CCN(CCCCNC(=O)COc1ccc(-c2cc(=O)c3c(OC)c(OC)c(OC)cc3o2)cc1)Cc1ccccc1OC` the solubility [1] was “Insoluble”, the Activity (PC-12 [2]) was “Dose-dependent effect” and the solubility [3] was “Insoluble”. It also gave a viability at 24 h, 100 µM [4] of 79.4%, a Ratio IC50 (Rattus norvegicus) of over 6760 and an IC50 (Acetylcholinesterase [5]) of 63 nM. The viability at 10 µM (PC-12 [6]) was 63.3%, the IC50 [7] was over 500 µM and the inhibition [8] was 44.7%. The viability at 1 µM (PC-12 [9]) was 60.1%, the IC50 (Acetylcholinesterase [10]) was 9.77 µM and the Activity (SH-SY5Y) was “Non-Toxic”. It also gave an IC50 (Acetylcholinesterase [11]) of 74 nM and an Activity [12] of 0.38 equiv.
